Test results from the array DNA melting data of Ke et al. (doi:10.1101/2024.01.08.574731).

Key:
[1] = melting temperature; fluorescence melt of hairpins on a sequencing array, two-state fit, raised by 9.35 °C to match UV melts; conditions: sodium 0.088 M
Summary of the method: (§1)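 On a sequenced MiSeq flow cell, library hairpins with annealed Cy3 and quencher oligos were imaged for Cy3 fluorescence in 2.5 °C steps up to 60 °C, in 50 mM Na-HEPES pH 8.0, 25 mM NaCl. Normalisation used pre-quench Cy3 and control constructs. Bootstrapped two-state fits gave melting temperature and folding enthalpy, combined by inverse variance across four replicates and with fitted temperatures raised by 9.35 °C to match UV melts.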

[2] = folding enthalpy; higher = less favourable; fluorescence melt of hairpins on a sequencing array, two-state fit; conditions: sodium 0.088 M
Summary of the method: as §1

Row | Sequence | Tm [1] [°C] | folding enthalpy [2] [kcal/mol]
1 | GTGCTGTCGAAAGACCAC (((..(((....)))))) | 45.4 | -13.1
2 | GTGCTTCGAAAGAACCAC (((.(((....))).))) | 34.8 | -27.8
3 | GTGCTTGGAAACGAGCAC (((((.(....).))))) | 55.5 | -40.1
4 | GTGCTTTCGAAAGAACAC (((..(((....)))))) | 36.7 | -19.8
5 | GTGGAAGGAAACTCCCAC ((((.((....)).)))) | 38.6 | -36.2
6 | GTGGAAGGAAACTTCTGC (..((((....))))..) | 34.1 | -14.4
7 | GTGGACCCGAAAGGGCAC (((..(((....)))))) | 49.3 | -16.6
8 | GTGGACGAAAGTCCGCAC ((((((....)))..))) | 55.7 | -11.8
9 | GTGGACGAAAGTCGGCAC ((((((....)))..))) | 39.8 | -15.5
10 | GTGGACGGAAACGTTCGC (.(.(((....))).).) | 45 | -26.6
11 | GTGGAGCGAAAGCTACAC (((.(((....))).))) | 68.2 | -30.8
12 | GTGGAGCGAAAGCTGCAC (((.(((....))).))) | 62.4 | -34
13 | GTGGAGGAAACTCCAC ((((((....)))))) | 60.1 | -35.2
14 | GTGGAGGGAAACCTCCGC (.(((((....))))).) | 56.2 | -37.6
15 | GTGGATACGAAAGTACAC (((..(((....)))))) | 36.8 | -13.5
16 | GTGGATGGAAACATCCAC (((((((....))))))) | 65.1 | -50.1
17 | GTGGATGGAAACATCTAC ((.((((....)))).)) | 46.8 | -31
18 | GTGGATGGAAACATCTGC (..((((....))))..) | 37.6 | -23
19 | GTGGCACGAAAGTGCAC (((.(((....)))))) | 52.1 | -11
20 | GTGGCAGGAAACCGCCAC (((((.(....).))))) | 55.9 | -46.8
21 | GTGGCAGGAAACTGCTGC (..((((....))))..) | 44.2 | -17.4
22 | GTGGCAGGAAACTGTCGC (.(.(((....))).).) | 45.7 | -27.3
23 | GTGGCATCGAAAGATCAC (((..(((....)))))) | 34.2 | -12.8

Row | Sequence | Tm [1] [°C] | folding enthalpy [2] [kcal/mol]
24 | GTGGCCCGAAAGGGCAC (((.(((....)))))) | 62 | -10.3
25 | GTGGCCGAAAGGCAACAC ((((((....)))..))) | 55.5 | -13.3
26 | GTGGCCGAAAGGCCCAC ((((((....))).))) | 57.5 | -10.5
27 | GTGGCCGAAAGGCCCCAC ((((((....)))..))) | 38.1 | -5.99
28 | GTGGCCGAAAGGCGGCAC ((((((....)))..))) | 46.7 | -13.8
29 | GTGGCCGAAAGGCTCAC ((((((....))).))) | 54.9 | -16.2
30 | GTGGCCGGAAACAGCCAC (((((.(....).))))) | 54.5 | -47.6
31 | GTGGCGCCGAAAGGCCAC (((..(((....)))))) | 57.8 | -13.8
32 | GTGGCGGGAAACCGTCGC (.(.(((....))).).) | 50.5 | -24.9
33 | GTGGCGTCGAAAGACCAC (((..(((....)))))) | 44.5 | -12.9
34 | GTGGGCGAAAGCCCCCAC ((((((....)))..))) | 38.7 | -7.28
35 | GTGGGCGAAAGCCCTCAC ((((((....)))..))) | 39.5 | -8.43
36 | GTGGGCGAAAGCCGCCAC ((((((....)))..))) | 42.3 | -13.3
37 | GTGGGCGAAAGCCTCAC ((((((....))).))) | 51.9 | -15.5
38 | GTGGGCGAAAGCCTGCAC ((((((....)))..))) | 45.3 | -12.4
39 | GTGGTACGAAAGTACAC (((.(((....)))))) | 49.7 | -15
40 | GTGGTAGGAAACTATCAC (((.(((....))).))) | 44.4 | -28.4
41 | GTGGTCCGAAAGGACAC (((.(((....)))))) | 53.2 | -12.8
42 | GTGGTCGAAAGACATCAC ((((((....)))..))) | 34.2 | -14.3
43 | GTGGTCGAAAGACGACAC ((((((....)))..))) | 47.2 | -15.4
44 | GTGGTCGAAAGACGTCAC ((((((....)))..))) | 36.2 | -13.5
45 | GTGGTCGAAAGACTGCAC ((((((....)))..))) | 40.8 | -14.7
46 | GTGGTCGGAAACAACCAC (((((.(....).))))) | 45.4 | -29.4

Row | Sequence | Tm [1] [°C] | folding enthalpy [2] [kcal/mol]
47 | GTGGTCGGAAACGACTGC (..((((....))))..) | 49.5 | -14.3
48 | GTGGTCGGAAACGATCAC (((.(((....))).))) | 55.7 | -44.6
49 | GTGGTGACGAAAGTCCAC (((..(((....)))))) | 45.6 | -19
50 | GTGGTTGCGAAAGCACAC (((..(((....)))))) | 42.7 | -15.6
51 | GTGTAAACGAAAGTTCAC (((..(((....)))))) | 33.7 | -18
52 | GTGTAACGAAAGTTCCAC (((.(((....))).))) | 38.9 | -22.6
53 | GTGTACACGAAAGTGCAC (((..(((....)))))) | 47.1 | -19
54 | GTGTACCGAAAGGTTCAC (((.(((....))).))) | 53.1 | -35.8
55 | GTGTACGAAAGTACAC ((((((....)))))) | 69.1 | -29.7
56 | GTGTACGAAAGTACCAC ((((((....))).))) | 44.4 | -13.3
57 | GTGTACGAAAGTACCCAC ((((((....)))..))) | 31.9 | -10.3
58 | GTGTACGAAAGTACTCAC ((((((....)))..))) | 35.7 | -11.4
59 | GTGTACGAAAGTATCAC ((((((....))).))) | 43.6 | -22.8
60 | GTGTACGCGAAAGCGCAC (((..(((....)))))) | 48.9 | -16.7
61 | GTGTACGGAAACACACAC ((((..(....)..)))) | 31.9 | -12.6
62 | GTGTACTCGAAAGAGCAC (((..(((....)))))) | 43.5 | -21.8
63 | GTGTAGCCGAAAGGCCAC (((..(((....)))))) | 47 | -17.3
64 | GTGTAGCGAAAGCTGCAC (((.(((....))).))) | 63.9 | -36.6
65 | GTGTAGGGAAACCTACGC (.(((((....))))).) | 50 | -17.9
66 | GTGTATGGAAACATACGC (.(((((....))))).) | 48.5 | -20.1
67 | GTGTATGGAAACATATGC (..((((....))))..) | 30.7 | -24.1
68 | GTGTCACGAAAGTGCCAC (((.(((....))).))) | 52.2 | -51.5
